Results reported in ChEMBL document CHEMBL4689842, “EUbOPEN Chemogenomics Library wave 1” (2021).

Tested on: U2OS
Assay: Multiplex assay against U2OS
Format: toxicity, cell-based
Details: human
Outline: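 Live cells were stained at seeding with Hoechst33342, BioTracker Green Microtubule Cytoskeleton Dye, MitoTracker Red and Annexin V Alexa Fluor 680, then imaged on a CQ1 microscope at 37°C and 5% CO2 after compound addition. CellPathfinder machine-learning gating split cells into Hoechst high-intensity objects or normal cells. Normal cells were split into healthy, pyknosed or fragmented nuclei, and pyknosed cells into mitotic or apoptotic. Tubulin, mitochondrial-mass and membrane-permeability phenotypes are per cents of healthy-nucleus cells.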

[1] = 12 h, 1 µM, compound concentration 1 uM, replicate 1
[2] = 12 h, 1 µM, compound concentration 1 uM, replicate 2
[3] = 12 h, 10 µM, compound concentration 10 uM, replicate 1
[4] = 12 h, 10 µM, compound concentration 10 uM, replicate 2
[5] = 24 h, 1 µM, compound concentration 1 uM, replicate 1
[6] = 24 h, 1 µM, compound concentration 1 uM, replicate 2
[7] = 24 h, 10 µM, compound concentration 10 uM, replicate 1
[8] = 24 h, 10 µM, compound concentration 10 uM, replicate 2
[9] = 48 h, 1 µM, compound concentration 1 uM, replicate 1
[10] = 48 h, 1 µM, compound concentration 1 uM, replicate 2
[11] = 48 h, 10 µM, compound concentration 10 uM, replicate 1
[12] = 48 h, 10 µM, compound concentration 10 uM, replicate 2

Compound: COc1ccc(-c2ccc3ncc4c(c3c2)n(-c2ccc(N3CCNCC3)c(C(F)(F)F)c2)c(=O)n4C)cn1.O=C(O)/C=C\C(=O)O [BGT-226]
- Population Apoptotic (%) [1]: 86%
- Population Fragmented Nuclei (%) [1]: 50%
- Population Healthy Nuclei (%) [1]: 10%
- Population Hoechst High Intensity Objects (%) [1]: 14%
- Population Membrane Permeable-Phenotype (%) [1]: 58%
- Population Mitotic Cells (%) [1]: 13%
- Population Normal (%) [1]: 85%
- Population Pyknosed Nuclei (%) [1]: 38%
- Total Cell Count [1]: 182
- Population Apoptotic (%) [2]: 81%
- Population Fragmented Nuclei (%) [2]: 24%
- Population Healthy Nuclei (%) [2]: 45%
- Population Hoechst High Intensity Objects (%) [2]: 17%
- Population Membrane Permeable-Phenotype (%) [2]: 70%
- Population Mitochondria Different-Phenotype (%) [2]: 94%
- Population Mitotic Cells (%) [2]: 18%
- Population Normal (%) [2]: 82%
- Population Pyknosed Nuclei (%) [2]: 29%
- Population Tubulin-Different-Phenotype (%) [2]: 94%
- Total Cell Count [2]: 45
- Population Apoptotic (%) [3]: 97%
- Population Fragmented Nuclei (%) [3]: 33%
- Population Healthy Nuclei (%) [3]: 1%
- Population Hoechst High Intensity Objects (%) [3]: 13%
- Population Membrane Permeable-Phenotype (%) [3]: 50%
- Population Mitochondria Different-Phenotype (%) [3]: 50%
- Population Mitotic Cells (%) [3]: 2%
- Population Normal (%) [3]: 86%
- Population Pyknosed Nuclei (%) [3]: 65%
- Population Tubulin-Different-Phenotype (%) [3]: 50%
- Total Cell Count [3]: 258
- Population Apoptotic (%) [4]: 100%
- Population Fragmented Nuclei (%) [4]: 70%
- Population Healthy Nuclei (%) [4]: 9%
- Population Hoechst High Intensity Objects (%) [4]: 62%
- Population Membrane Permeable-Phenotype (%) [4]: 24%
- Population Mitochondria Different-Phenotype (%) [4]: 32%
- Population Mitotic Cells (%) [4]: 0%
- Population Normal (%) [4]: 37%
- Population Pyknosed Nuclei (%) [4]: 19%
- Population Tubulin-Different-Phenotype (%) [4]: 24%
- Total Cell Count [4]: 675
- Population Apoptotic (%) [5]: 98%
- Population Fragmented Nuclei (%) [5]: 47%
- Population Healthy Nuclei (%) [5]: 5%
- Population Hoechst High Intensity Objects (%) [5]: 14%
- Population Membrane Permeable-Phenotype (%) [5]: 75%
- Population Mitochondria Different-Phenotype (%) [5]: 87%
- Population Mitotic Cells (%) [5]: 1%
- Population Normal (%) [5]: 85%
- Population Pyknosed Nuclei (%) [5]: 47%
- Population Tubulin-Different-Phenotype (%) [5]: 75%
- Total Cell Count [5]: 181
- Population Apoptotic (%) [6]: 83%
- Population Fragmented Nuclei (%) [6]: 20%
- Population Healthy Nuclei (%) [6]: 40%
- Population Hoechst High Intensity Objects (%) [6]: 30%
- Population Membrane Permeable-Phenotype (%) [6]: 66%
- Population Mitochondria Different-Phenotype (%) [6]: 91%
- Population Mitotic Cells (%) [6]: 16%
- Population Normal (%) [6]: 69%
- Population Pyknosed Nuclei (%) [6]: 40%
- Population Tubulin-Different-Phenotype (%) [6]: 91%
- Total Cell Count [6]: 43
- Population Apoptotic (%) [7]: 97%
- Population Fragmented Nuclei (%) [7]: 39%
- Population Healthy Nuclei (%) [7]: 0%
- Population Hoechst High Intensity Objects (%) [7]: 15%
- Population Membrane Permeable-Phenotype (%) [7]: 100%
- Population Mitochondria Different-Phenotype (%) [7]: 100%
- Population Mitotic Cells (%) [7]: 2%
- Population Normal (%) [7]: 84%
- Population Pyknosed Nuclei (%) [7]: 59%
- Population Tubulin-Different-Phenotype (%) [7]: 100%
- Total Cell Count [7]: 269
- Population Apoptotic (%) [8]: 100%
- Population Fragmented Nuclei (%) [8]: 79%
- Population Healthy Nuclei (%) [8]: 10%
- Population Hoechst High Intensity Objects (%) [8]: 64%
- Population Membrane Permeable-Phenotype (%) [8]: 69%
- Population Mitochondria Different-Phenotype (%) [8]: 60%
- Population Mitotic Cells (%) [8]: 0%
- Population Normal (%) [8]: 35%
- Population Pyknosed Nuclei (%) [8]: 9%
- Population Tubulin-Different-Phenotype (%) [8]: 60%
- Total Cell Count [8]: 614
- Population Fragmented Nuclei (%) [9]: 45%
- Population Healthy Nuclei (%) [9]: 3%
- Population Hoechst High Intensity Objects (%) [9]: 22%
- Population Membrane Permeable-Phenotype (%) [9]: 80%
- Population Mitochondria Different-Phenotype (%) [9]: 80%
- Population Normal (%) [9]: 77%
- Population Pyknosed Nuclei (%) [9]: 50%
- Population Tubulin-Different-Phenotype (%) [9]: 80%
- Total Cell Count [9]: 185
- Population Apoptotic (%) [10]: 100%
- Population Fragmented Nuclei (%) [10]: 25%
- Population Healthy Nuclei (%) [10]: 35%
- Population Hoechst High Intensity Objects (%) [10]: 34%
- Population Membrane Permeable-Phenotype (%) [10]: 90%
- Population Mitochondria Different-Phenotype (%) [10]: 90%
- Population Mitotic Cells (%) [10]: 0%
- Population Normal (%) [10]: 65%
- Population Pyknosed Nuclei (%) [10]: 39%
- Population Tubulin-Different-Phenotype (%) [10]: 90%
- Total Cell Count [10]: 43
- Population Apoptotic (%) [11]: 97%
- Population Fragmented Nuclei (%) [11]: 40%
- Population Healthy Nuclei (%) [11]: 3%
- Population Hoechst High Intensity Objects (%) [11]: 18%
- Population Membrane Permeable-Phenotype (%) [11]: 71%
- Population Mitochondria Different-Phenotype (%) [11]: 85%
- Population Mitotic Cells (%) [11]: 2%
- Population Normal (%) [11]: 81%
- Population Pyknosed Nuclei (%) [11]: 55%
- Population Tubulin-Different-Phenotype (%) [11]: 85%
- Total Cell Count [11]: 260
- Population Apoptotic (%) [12]: 100%
- Population Fragmented Nuclei (%) [12]: 85%
- Population Healthy Nuclei (%) [12]: 12%
- Population Hoechst High Intensity Objects (%) [12]: 67%
- Population Membrane Permeable-Phenotype (%) [12]: 81%
- Population Mitochondria Different-Phenotype (%) [12]: 72%
- Population Mitotic Cells (%) [12]: 0%
- Population Normal (%) [12]: 32%
- Population Pyknosed Nuclei (%) [12]: 1%
- Population Tubulin-Different-Phenotype (%) [12]: 72%
- Total Cell Count [12]: 534
